# Compounds with a hit are over-represented: about 1.4% of the library has one in this group of screens.
# Vif inh: HIV Vif self-association inhibitors, primary screen, imaging, HEK293T, single point; HEK293T cells, Vif self-association by quenched fluorescence, 24 h; inhibition, % at 7.49 µM; hit rate 0.35% among 340,000; AID 602346, 2012; in the data active = inhibition above about 50%, passing the limit was not always enough
# SR-BI HDL uptake: inhibitors of SR-BI mediated HDL lipid uptake, primary screen, ldlA[mSR-BI] cells, fluorescence, single point; hit rate 0.96% among 320,000; AID 488896, 2010; ldlA[mSR-BI] CHO cells, DiI-HDL uptake fluorescence, 3 h; inhibition, % at 12.5 µM;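 active = mean replicate inhibition of at least 70% and a set share of replicates each scoring 70 or more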;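 note: 0% = median of neutral control wells and 100% = median of positive control wells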
# Target sequence (Q61009 whole entry, looked up): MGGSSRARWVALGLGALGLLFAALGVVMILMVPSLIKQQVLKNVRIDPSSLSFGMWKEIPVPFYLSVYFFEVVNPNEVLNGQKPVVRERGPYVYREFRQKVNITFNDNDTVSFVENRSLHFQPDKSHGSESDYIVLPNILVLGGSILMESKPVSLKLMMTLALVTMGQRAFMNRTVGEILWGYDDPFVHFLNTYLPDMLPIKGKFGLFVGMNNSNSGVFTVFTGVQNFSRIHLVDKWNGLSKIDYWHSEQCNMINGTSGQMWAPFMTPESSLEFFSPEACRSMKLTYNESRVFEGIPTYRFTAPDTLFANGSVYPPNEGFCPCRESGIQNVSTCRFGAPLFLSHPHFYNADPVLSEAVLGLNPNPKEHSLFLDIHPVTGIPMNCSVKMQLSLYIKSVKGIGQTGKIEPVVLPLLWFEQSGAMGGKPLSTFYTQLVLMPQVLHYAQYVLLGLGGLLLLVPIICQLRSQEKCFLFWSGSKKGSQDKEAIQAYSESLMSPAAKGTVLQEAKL
# PKA-R1A activ: activators of PKA-R1A holoenzyme, primary screen, biochemical, fluorescence polarization, Cy5-IP20, bovine R1A, mouse PKAc; PKA-R1A dissociation; scaled: DMSO 0%, 113 µM cGMP 100%; activation, % at 11.4 µM; hit rate 0.083% among 340,000;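 active = percent activation above the mean of all tested compounds plus 3 SD, cut at about 19% in these data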;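 note: higher means more PKAc released from R1A so a rise in polarization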
# PKA-R2B activ: activators of PKA-R2B holoenzyme, primary screen, biochemical, fluorescence polarization, Cy5-IP20, human; AID 504700, 2011; cAMP-dependent protein kinase catalytic subunit beta (Homo sapiens) + cAMP-dependent …; hit rate 0.079% among 340,000; PKA-R2B holoenzyme dissociation; R2B truncated from residue 108, S112A mutant; 0% DMSO only, 100% 113 µM cGMP; activation, % at 11.4 µM;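 active = activation above a cutoff set at the mean over all compounds plus 3 SD, cut at about 18% in these data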;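 note: higher means more holoenzyme dissociation and a rise in polarization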
# SR-BI uptake up: activators of SR-BI mediated DiI-HDL uptake, primary screen, ldlA[mSR-BI] CHO cells, DiI fluorescence | 3 h; 100 = double the neutral-control signal | activation, % at 12.5 µM | hit rate 0.096% among 320,000;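 active = mean replicate activation of at least 60% and every replicate at or above 60%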;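 note: 0% = median plate neutral-control signal and 100% = twice that signal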
#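 Assay system: CHO ldlA[mSR-BI] cells, LDL receptor-null, SR-BI overexpressing; medium: Ham's F12 with 0.5% BSA, HEPES 25 mM, pH 7.4; also added: DiI-HDL 10 µg/mL; timing: 3 h uptake period with compound, 37 °C; signal: DiI fluorescence, bottom read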
# * = called active by the depositor; nt = no result given.
SMILES,Vif inh,SR-BI HDL uptake,PKA-R1A activ,PKA-R2B activ,SR-BI uptake up
O=C1C(=O)c2cccnc2-c2ncccc21,78*,nt,nt,nt,nt
CCOc1ccc(Nc2nc3c(C)cccc3cc2C#N)cc1,82*,42,-8,-5,-42
CCOC(=O)C1=C(COC(=O)C(CC)Oc2ccccc2)NC(=O)NC1C (centres undefined),21,11,-10,4,-11
CCCC(=O)Nc1sc(C)c(C)c1C(=O)Nc1cccc(C)c1,-10,72*,-5,-5,-72
Cc1c(Br)cccc1NC(=O)C1(C)CCN1C(C)C (centres undefined),-3,nt,nt,nt,nt
Clc1ccc(OCCOCCN2CCCCC2)c(Br)c1,0,5,19*,7,-5
Cn1ccnc1CC(O)(c1ccccc1)c1ccccc1,0,-4,0,-6,4
COc1ccc(S(=O)(=O)N(C)C)cc1NC(=O)c1ccc2c(c1)NC(=O)C(C)S2 (centres undefined),-7,13,-1,11,-13
O=C(N/N=C1\CC2CC=CC12)c1ccc(COc2ccccc2)cc1 (centres undefined),4,18,3,-5,-18
O=C1CCN(c2ccc([N+](=O)[O-])cc2F)CC1,5,5,-12,0,-5
Cc1cccc(NC(=O)CSc2nnc([C@H](C)NC(=O)OC(C)(C)C)o2)c1C,-9,39,-3,-2,-39
CC(C)Cn1c([N+](=O)[O-])nc2c1c(=O)[nH]c(=O)n2C,11,10,-2,4,-10
COc1ccc(-c2sc3ccc(N4CCOCC4)cc3c2C#Cc2ccsc2)cc1,2,90*,-2,5,-90
CCOC(=O)COc1c(Br)cc(/C=C2\SC(=O)N(CC(=O)N3CCCC3)C2=O)cc1OC,0,72*,-16,-2,-72
CCn1c(C)cs/c1=N\S(=O)(=O)c1ccccc1,-7,-23,0,-2,23
COc1cc(C(=O)Nc2ccc3c(c2)ncn3C)cc(OC)c1OC,76*,53,0,5,-53
CN(C(=O)CSc1ncnc2sccc12)c1c(N)n(Cc2ccccc2)c(=O)[nH]c1=O,-1,nt,9,3,nt
COc1ccc(/C=N\NC(=O)c2ccc(-c3ccccc3)cc2)c(OC)c1OC,nt,75*,-10,2,nt
COc1cccc(NC(=S)NC(=O)/C=C/c2ccco2)c1,102*,1,-14,2,-1
O=C1NC2(CCCCC2)C(=O)N1c1cccc(Cl)c1,-11,-13,9,-3,13
CSc1ccccc1OCc1cc(C(=O)NCCn2nc(C)cc2C)no1,-1,72*,0,-10,-72
CCOC(=O)c1ccc(NC(=O)c2sc3nc(N4CCOCC4)c4c(c3c2N)CCCC4)cc1,-3,0,-12,-5,0
O=S1(=O)CCN(Cc2ccc(Cl)c(Cl)c2)CC1,0,-15,-2,7,15
CCN(CC)c1nc(SCCOC(=O)Nc2ccccc2)nc(N(CC)CC)n1,0,87*,1,-4,-87
CC(=O)c1nnn(-c2ccc([N+](=O)[O-])cc2C)c1C,1,-15,-9,2,15
COc1cc2c(cc1NC(=S)Nc1cccc3ccccc13)oc1ccccc12,nt,77*,-5,2,-77
COc1ccccc1C(=O)NCC(c1cccs1)N1CCc2ccccc21 (centres undefined),-3,-4,1,-13,4
